Experimental findings from ChEMBL document CHEMBL2057156, “Synthesis and biological evaluation of the first dual tyrosyl-DNA phosphodiesterase I (Tdp1)-topoisomerase I (Top1) inhibitors” (J Med Chem, 2012) are described below.

Active and inactive are the calls of the source. The rule behind the calls is not given here. Some results are limits rather than exact numbers.

The target of test [1] is T1, DNA topoisomerase 1 (Homo sapiens) (UniProt P11387).
T1 sequence (whole entry): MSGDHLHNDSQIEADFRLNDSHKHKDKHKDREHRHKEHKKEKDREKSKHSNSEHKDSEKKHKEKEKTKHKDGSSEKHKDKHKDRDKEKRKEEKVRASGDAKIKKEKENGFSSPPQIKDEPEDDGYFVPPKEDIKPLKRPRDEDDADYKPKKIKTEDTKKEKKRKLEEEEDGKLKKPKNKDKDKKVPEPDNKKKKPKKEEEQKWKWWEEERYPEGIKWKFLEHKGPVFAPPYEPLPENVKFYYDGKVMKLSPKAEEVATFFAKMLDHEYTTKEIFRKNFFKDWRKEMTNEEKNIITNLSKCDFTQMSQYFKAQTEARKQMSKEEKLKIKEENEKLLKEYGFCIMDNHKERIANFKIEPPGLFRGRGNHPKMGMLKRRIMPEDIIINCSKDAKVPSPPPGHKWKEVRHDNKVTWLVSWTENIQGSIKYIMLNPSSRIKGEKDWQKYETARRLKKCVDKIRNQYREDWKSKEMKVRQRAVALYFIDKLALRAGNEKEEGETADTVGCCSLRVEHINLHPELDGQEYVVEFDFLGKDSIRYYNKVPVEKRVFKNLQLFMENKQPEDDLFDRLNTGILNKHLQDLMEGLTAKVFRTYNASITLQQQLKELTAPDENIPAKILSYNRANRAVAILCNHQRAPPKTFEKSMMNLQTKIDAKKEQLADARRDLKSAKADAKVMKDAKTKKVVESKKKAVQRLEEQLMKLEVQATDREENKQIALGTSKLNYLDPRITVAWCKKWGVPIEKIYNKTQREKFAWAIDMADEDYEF
Briefly: Inhibition of human recombinant Top1-mediated DNA cleavage by polyacrylamide gel electrophoresis relative to camptothecin. More on the design: concentration or dose not given beside the values. A digest of the protocol: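 Baculovirus-purified human recombinant Top1 was incubated for 20 min at 25 °C, with compounds at various concentrations, with about 2 nM of a 117-bp oligonucleotide 3′-end-labeled with [α-³²P]dGTP. Reactions were stopped with 0.5% SDS and run on 20% denaturing PAGE. Cleavage bands were phosphorimaged and graded semiquantitatively against 1 μM camptothecin.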

The target of test [2] is T2, Tyrosyl-DNA phosphodiesterase 1 (Homo sapiens, UniProt Q9NUW8). Briefly: Inhibition of human recombinant Tdp1 using 5'-[32P]-labeled single-stranded DNA oligonucleotide containing 3'-phosphotyrosine as substrate assessed as prevention of generation of oligonucleotide with free 3'-phosphate after 15 mins by PAGE analysis.
T2 sequence (Q9NUW8 whole entry): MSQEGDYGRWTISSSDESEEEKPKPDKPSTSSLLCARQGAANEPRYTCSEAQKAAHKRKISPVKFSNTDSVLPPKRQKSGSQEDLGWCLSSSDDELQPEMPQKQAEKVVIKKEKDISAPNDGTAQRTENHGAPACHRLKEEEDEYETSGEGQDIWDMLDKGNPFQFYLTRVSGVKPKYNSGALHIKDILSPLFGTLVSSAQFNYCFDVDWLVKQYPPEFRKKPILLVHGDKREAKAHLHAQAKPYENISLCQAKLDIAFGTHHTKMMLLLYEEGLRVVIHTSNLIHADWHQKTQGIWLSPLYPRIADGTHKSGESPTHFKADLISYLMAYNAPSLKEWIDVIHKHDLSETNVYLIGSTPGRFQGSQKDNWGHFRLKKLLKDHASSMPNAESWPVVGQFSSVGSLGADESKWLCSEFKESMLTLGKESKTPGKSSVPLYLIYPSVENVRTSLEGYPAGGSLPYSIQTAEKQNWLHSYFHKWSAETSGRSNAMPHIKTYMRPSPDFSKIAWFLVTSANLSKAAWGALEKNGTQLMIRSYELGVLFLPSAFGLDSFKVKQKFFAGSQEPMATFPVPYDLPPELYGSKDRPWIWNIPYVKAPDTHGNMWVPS
Test [3] has as its target T2, Tyrosyl-DNA phosphodiesterase 1. Briefly: Inhibition of human Tdp1 in Tdp1-deficient chicken DT40 whole cell extract using 5'-[32P]-labeled single-stranded DNA oligonucleotide containing 3'-phosphotyrosine as substrate after 15 mins by PAGE analysis.
Test [4] is described as follows: Growth inhibition of human NCI60 cells. It counts as functional.
For test [5], the target named is T2, Tyrosyl-DNA phosphodiesterase 1. Description: Binding affinity to human recombinant Tdp1 at 0.4 to 33 uM by surface plasmon resonance spectroscopy analysis. A digest of the protocol:
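Amine-coupled to a CM5 chip to about 4000 RU; before coupling, Tdp1 (1 μM) was preloaded for 20 min with 2 μM 3′-phosphate 14-mer in 10 mM sodium acetate pH 4.5 to shield the active site, then the oligo was stripped with 1 M NaCl. Analyte was injected in 10 mM Hepes, 150 mM NaCl, 0.01% Tween 20, 5% DMSO, pH 7.5, at 30 μL/min, 25 °C. Responses were corrected against a Tdp1-free reference surface, buffer cycles and DMSO calibration.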
For orientation: Surface plasmon resonance follows binding to a sensor surface in real time, without labels.

Take `NCCCCCn1c2c(c3ccccc3c1=O)C(=O)c1ccccc1-2`: the inhibition (commonly the share of the control response that was lost under treatment) in test [1] (concentration not given here) was 0%. In addition, the figures for the IC50 in test [2] and in test [3] were 17.5 µM and 28 µM, respectively.

`NCCCCCCCn1c2c(c3ccccc3c1=O)C(=O)c1ccccc1-2`: the inhibition in test [1] (concentration not given here) turned out to be 0%. In addition, the IC50 (in general, the concentration needed to halve the response being measured) in test [2] amounted to 28.8 µM; in test [3] it was 31 µM.

In the case of `O=C1c2cc(-c3ccccc3)ccc2-c2c1c1ccc([N+](=O)[O-])cc1c(=O)n2CCCNS(=O)(=O)c1ccccc1`, the GI50 (usually the concentration at which growth is held to half of that of the control) in test [4] is 0.55 µM. In addition, in test [1] (concentration not given here), the inhibition came to 0%. In addition, the half-inhibitory concentration (IC50) in test [2] was over 111 µM.

For the compound `NCCCCn1c2c(c3ccccc3c1=O)C(=O)c1ccccc1-2`, the inhibition in test [1] (concentration not given here) is 75%. Besides, in test [3], the half-maximal inhibitory concentration (IC50) was found to be 23.4 µM.

As for `NCCn1c2c(c3ccccc3c1=O)C(=O)c1ccccc1-2`, in test [1] (concentration not given here), the inhibition amounted to 75%. Moreover, the results for the half-inhibitory concentration (IC50) in test [2] and in test [3] were 55.3 µM and 78 µM, respectively.

Regarding `NCCCCCCCCCCCn1c2c(c3ccccc3c1=O)C(=O)c1ccccc1-2`, in test [1] (concentration not given here), the inhibition came out at 20%. Also, the results for the IC50 in test [2] and in test [3] were 12.8 µM and 14.1 µM, respectively.

In the case of `NCCCn1c2c(c3ccccc3c1=O)C(=O)c1ccccc1-2`, the inhibition in test [1] (concentration not given here) was 75%. It took 29.5 µM to reach half-maximal inhibition in test [3] (IC50). Also, the outcome in test [5] was Active.

The compound `COC(=O)c1ccc2c(c1)C(=O)c1c-2n(CCCNS(=O)(=O)c2ccccc2)c(=O)c2cc(OC)c(OC)cc12` returned a GI50 in test [4] of 12.6 µM. In addition, the inhibition in test [1] (concentration not given here) amounted to 0%. In test [2], the IC50 is over 111 µM.

Take `NCCCCCCCCCn1c2c(c3ccccc3c1=O)C(=O)c1ccccc1-2`: the figures for the inhibition in test [1] (concentration not given here) and in test [2] were 0% and “Dose-dependent effect”, respectively. Besides, the concentration for half-maximal inhibition (IC50) in test [2] is 47 µM; in test [3], 48 µM.

`NCCCCCCCCCCCCn1c2c(c3ccccc3c1=O)C(=O)c1ccccc1-2`: the inhibition in test [1] (concentration not given here) was found to be 0%. Besides, the IC50 in test [2] was found to be 15.1 µM; in test [3], 33 µM.

In test [4], `O=C1c2ccccc2-c2c1c1cc3c(cc1c(=O)n2CCCNS(=O)(=O)c1ccccc1)OCO3` showed a 50% growth inhibitory concentration (GI50) of 0.617 µM. The inhibition in test [1] (concentration not given here) came to 50%. Besides, the IC50 in test [2] was over 111 µM.

Take `NCCCCCCCCCCn1c2c(c3ccccc3c1=O)C(=O)c1ccccc1-2`: the inhibition in test [1] (concentration not given here) is 0%. The values for the IC50 in test [2] and in test [3] were 14.1 µM and 21.3 µM, respectively.

As to `O=C1c2ccccc2-c2c1c1ccccc1c(=O)n2CCCCCCCCNS(=O)(=O)c1ccc(Br)cc1`, the inhibition entry in test [1] was “inactive”. For the same compound, the IC50 in test [2] was over 111 µM.

On to `O=C1c2ccccc2-c2c1c1ccccc1c(=O)n2CCCCNS(=O)(=O)c1ccc(Br)cc1`, for which the inhibition result in test [1] was “inactive”. For the same compound, in test [2], the half-inhibitory concentration (IC50) is over 111 µM.

Take `O=C1c2ccccc2-c2c1c1ccccc1c(=O)n2CCCCCCNS(=O)(=O)c1ccccc1`: in test [1], the inhibition entry is “inactive”. For the same compound, the IC50 in test [2] is over 111 µM.

As for `O=C1c2ccccc2-c2c1c1ccccc1c(=O)n2CCCNS(=O)(=O)c1ccccc1`, the inhibition entry in test [1] is “inactive”. Further, the IC50 in test [2] was over 111 µM.

Regarding `O=C1c2ccccc2-c2c1c1ccccc1c(=O)n2CCCCCCCCCCNS(=O)(=O)c1ccc(Br)cc1`, in test [1], the inhibition entry was “inactive”. In test [2], the IC50 is over 111 µM.

As for `Cc1ccc(S(=O)(=O)NCCCCCCn2c3c(c4ccccc4c2=O)C(=O)c2ccccc2-3)cc1`, the inhibition entry in test [1] was “inactive”. In addition, in test [2], the IC50 is over 111 µM.

For the compound `O=C1c2ccccc2-c2c1c1ccccc1c(=O)n2CCCCCNS(=O)(=O)c1ccc(Br)cc1`, the inhibition entry in test [1] was “inactive”. For the same compound, the IC50 in test [2] was over 111 µM.

In the case of `O=C1c2ccccc2-c2c1c1ccccc1c(=O)n2CCCCCCCCCCCNS(=O)(=O)c1ccccc1`, the inhibition entry in test [1] was “inactive”. The 50% inhibitory concentration (IC50) in test [2] was over 111 µM.

For the compound `NCCCCCCn1c2c(c3ccccc3c1=O)C(=O)c1ccccc1-2`, the inhibition in test [1] (concentration not given here) is 50%. In addition, the half-inhibitory concentration (IC50) is 25 µM in test [2] and 35 µM in test [3].

Consider `O=C1c2ccccc2-c2c1c1ccccc1c(=O)n2CCNS(=O)(=O)c1ccc(Br)cc1`, for which the inhibition result in test [1] is “inactive”. Also, the concentration for half-maximal inhibition (IC50) in test [2] is over 111 µM.

In test [4], `O=C1c2ccccc2-c2c1c1ccc([N+](=O)[O-])cc1c(=O)n2CCCNS(=O)(=O)c1ccccc1` came in with a GI50 of 0.046 µM. The inhibition in test [1] (concentration not given here) turned out to be 100%. Besides, in test [2], the half-inhibitory concentration (IC50) was over 111 µM.

For the compound `NCCCCCCCCn1c2c(c3ccccc3c1=O)C(=O)c1ccccc1-2`, the inhibition in test [1] (concentration not given here) was 20%. Also, the results for the 50% inhibitory concentration (IC50) in test [2] and in test [3] were 48 µM and 49 µM, respectively.

With `CS(=O)(=O)NCCCCCCCCCCCn1c2c(c3ccccc3c1=O)C(=O)c1ccccc1-2`, the inhibition result in test [1] is “inactive”. Also, the IC50 in test [2] is over 111 µM.

On to `O=C1c2ccccc2-c2c1c1ccccc1c(=O)n2CCCCCCCNS(=O)(=O)c1ccc(Br)cc1`, for which, in test [1], the inhibition entry was “inactive”. Besides, the 50% inhibitory concentration (IC50) in test [2] is over 111 µM.

`COc1cc2c3c(n(CCCNS(=O)(=O)c4ccccc4)c(=O)c2cc1OC)-c1ccccc1C3=O` yielded a GI50 in test [4] of 1.35 µM. Further, the inhibition in test [1] (concentration not given here) came out at 75%. The concentration for half-maximal inhibition (IC50) in test [2] was over 111 µM.
